Measured values reported in ChEMBL document CHEMBL1156469 (2007).
Activity calls are given as the source filed them. The calls are words filed in the database; no cut-off is given here.

Test system: Rattus norvegicus
Test: Antiapoptotic activity against osteoblasts in ovariectomized Wistar rat at 0.1 mg/kg after 10 weeks
Format: functional, organism-based
Parameters: dose 0.1 mg/kg
In short: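 After 10 weeks, lumbar vertebrae were removed. Apoptotic osteoblasts were detected by TUNEL staining (Klenow FragEL) in undecalcified, plastic-embedded sections. Values are means ± S.D.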

C[C@]12CC[C@@H]3c4ccc(O)cc4CC[C@H]3[C@@H]1CC[C@@H]2O
Activity: Active
